Experimental data taken from the RNAGym collection of RNA variant scans (doi:10.1126/science.aae0568).
Variants at the floor of the assay were thinned out.

B1: tRNA (parent)
chain: GUUCCGUUGGCGUAAUGGUAACGCGUCUCCCUCCUAAGGAGAAGACUGCGGGUUCGAGUCCCGUACGGAACG

Variants of: B1
Assay: yeast fitness relative to wild type (ratio to wild type); higher = fitter; tRNA-Arg(CCU), competitive growth, 37 C, YPD
Method in brief: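 Start and end populations of a pooled competition were compared by 100-nucleotide paired-end sequencing of gene amplicons. The Saccharomyces cerevisiae strains carried tRNA-Arg(CCU) gene variants at the native genomic locus, synthesised with a 3% per-site mutation rate at 69 sites, and competed in YPD at 37°C for 24 hours in six parallel replicates. Darwinian fitness relative to wild type was based on the change in genotype frequencies. Genotypes required ≥ 100 starting reads, and estimates < 0.5 were set to 0.5.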
With A37C C49A the yeast fitness was 0.651.
For C29A C30U G48A G50A C60A, the yeast fitness was ≤ 0.5.
With U8C U19A A40C G44C G48C U53G the yeast fitness was ≤ 0.5.
With C29U A65C C66G the yeast fitness was 0.57.
With G9C G10C C29G the yeast fitness was ≤ 0.5.
A36U G68C gave a yeast fitness of 0.698.
For U2C U16A G67C, the yeast fitness was 0.644.
With G9A C30G the yeast fitness was 0.707.
Variant C22A A37U has a yeast fitness of 0.578.
A21C C62U showed a yeast fitness of 0.798.
U32G G39C A43G G52C showed a yeast fitness of 0.571.
With U16C A37C the yeast fitness was 0.678.
In the case of G6A C22A G23A C33U C34G G68C, the yeast fitness is reported as ≤ 0.5.
Variant A40C G41C G68C has a yeast fitness of 0.542.
In the case of U3A C4U C33U C61A, the yeast fitness is reported as ≤ 0.5.
With A21C C22G G38C G51C the yeast fitness was ≤ 0.5.
With U13C U16C A57G G68A A69G the yeast fitness was ≤ 0.5.
For A43G U47A C55A, the yeast fitness was ≤ 0.5.
For G12C C31G A65C, the yeast fitness was ≤ 0.5.
With C5A A14G A20G C30A A40U G41C C61G G63C the yeast fitness was ≤ 0.5.
For C4U C27U C31G C55U, the yeast fitness was ≤ 0.5.
With A15G G48C G51A A65C the yeast fitness was ≤ 0.5.
Work on C11A U64A yielded a yeast fitness of 0.635.
C5A C22A G56A showed a yeast fitness of 0.525.
Work on U13A A15C C46U yielded a yeast fitness of 0.612.
For G6C C27U A57C A70U, the yeast fitness was 0.537.
With U3A C31U A57U the yeast fitness was 0.598.
With G9A A14C A42G C49G U54C G63C A70U the yeast fitness was ≤ 0.5.
In the case of G17C C24A U47A C66U A69U, the yeast fitness is reported as ≤ 0.5.
For U2A C5U C31A C62U, the yeast fitness was ≤ 0.5.
In the case of A14U C27G A36G G52C C61A, the yeast fitness is reported as ≤ 0.5.
With G17C U19A C49G the yeast fitness was 0.517.
In the case of C4A A36G G44U G51C A65U, the yeast fitness is reported as ≤ 0.5.
For C24G C30G G52A C60A, the yeast fitness was ≤ 0.5.
For G17C G63C C66U, the yeast fitness was ≤ 0.5.
Variant U7A C29U C61U G68C has a yeast fitness of 0.582.
In the case of U2C A14G G18A C33U C34U G39C, the yeast fitness is reported as ≤ 0.5.
G17A A69C A70C showed a yeast fitness of 0.588.
U7C A15C showed a yeast fitness of 0.639.
For A40U A57G U59C U64G, the yeast fitness was ≤ 0.5.
With U7A G12A C30U the yeast fitness was ≤ 0.5.
With G6C U7A C34U C61U the yeast fitness was 0.658.
With C46A G52A the yeast fitness was 0.816.
With C4U G56A A70C the yeast fitness was 0.754.
Work on A15U C33U yielded a yeast fitness of 0.724.
In the case of A15G A43G, the yeast fitness is reported as 0.975.
In the case of U3A A14C A20C U28A C29G U32C G39A A70C, the yeast fitness is reported as ≤ 0.5.
With G18A C46A G63C the yeast fitness was 0.604.
For C24G A37G G58A G67A, the yeast fitness was ≤ 0.5.
Variant C4U U7A U13A U32C G44C has a yeast fitness of 0.718.
Variant U19G C61U has a yeast fitness of 0.77.
For C11G C62U A65U, the yeast fitness was 0.525.
In the case of C29G A36U C49U C60U, the yeast fitness is reported as ≤ 0.5.
For G10A C22U A45G, the yeast fitness was ≤ 0.5.
With G17C A37G C55U the yeast fitness was ≤ 0.5.
Variant U26A G51A has a yeast fitness of 0.769.
In the case of C4A A42U G68C, the yeast fitness is reported as ≤ 0.5.
Work on C24G G50C yielded a yeast fitness of 0.543.
With C22U C61A C66U the yeast fitness was ≤ 0.5.
For A14C U47C A57C, the yeast fitness was ≤ 0.5.
With U2G C29G C33G the yeast fitness was ≤ 0.5.
In the case of A14G C34A C62G G68C, the yeast fitness is reported as 0.763.
Work on A45C G48A yielded a yeast fitness of 0.828.
For C4U G6C A21C C30G C46G, the yeast fitness was 0.524.
C5G C11A U19C A20C C33A C61G showed a yeast fitness of 0.676.
For A15G U26G A57G, the yeast fitness was 0.611.
C4G A40U A45U gave a yeast fitness of 0.546.
With C31G C33G G63A the yeast fitness was ≤ 0.5.
In the case of U7A A36C G56A, the yeast fitness is reported as ≤ 0.5.
In the case of C5U A20C A40C C61U G68C, the yeast fitness is reported as ≤ 0.5.
In the case of G12A A15U C33A A36U C62U, the yeast fitness is reported as ≤ 0.5.
In the case of C24U G51C U53C, the yeast fitness is reported as ≤ 0.5.
Variant G6C A14G U35G has a yeast fitness of 0.605.
For C4G A40G A45G, the yeast fitness was ≤ 0.5.
Work on U32A A69U yielded a yeast fitness of 0.958.
In the case of C4U C24G U26A U28G G68C, the yeast fitness is reported as ≤ 0.5.
For C4A C46G, the yeast fitness was 0.847.
Variant A15G A20U C60G has a yeast fitness of 0.542.
For A20C C27U C34G A43C C61U C62G, the yeast fitness was ≤ 0.5.
In the case of A43U U53C, the yeast fitness is reported as 0.854.
G18A C46A gave a yeast fitness of 0.692.
With U13G C30A the yeast fitness was 0.715.
With G6A C33G C34G A69U the yeast fitness was ≤ 0.5.
In the case of C22G U32A C60A A69C, the yeast fitness is reported as 0.619.
With U7A C31U C34G the yeast fitness was ≤ 0.5.
With U2C A20U U28A the yeast fitness was ≤ 0.5.
A21G C22G U53C C55G showed a yeast fitness of 0.698.
For A20G C24A A45C, the yeast fitness was ≤ 0.5.
Work on A40G C62U yielded a yeast fitness of 0.715.
For C5G A40C C49U, the yeast fitness was ≤ 0.5.
For C5G C11U U47A G68C, the yeast fitness was ≤ 0.5.
In the case of C30U C34U A37U U59C A65U, the yeast fitness is reported as ≤ 0.5.
In the case of C4U U35A G44C C66U G67U A70G, the yeast fitness is reported as ≤ 0.5.
For U2G G51C, the yeast fitness was 0.543.
In the case of C30U C46G C49U A69C, the yeast fitness is reported as ≤ 0.5.
For C11A C55U G63A C66G, the yeast fitness was ≤ 0.5.
U8C U19A A40U gave a yeast fitness of 0.581.
With C24A G25A U35A the yeast fitness was ≤ 0.5.
In the case of C4G G6A U47G, the yeast fitness is reported as ≤ 0.5.
In the case of G56C A65U, the yeast fitness is reported as 0.714.
Variant U2A G9A A70C has a yeast fitness of 0.568.
C27G A40U G68C gave a yeast fitness of 0.523.
G39A G58A A69C gave a yeast fitness of 0.592.
C24U C29A showed a yeast fitness of 0.656.
A42G A45U showed a yeast fitness of 0.952.
With G9A A21G C61U A65U the yeast fitness was ≤ 0.5.
For G25U U64A, the yeast fitness was 0.687.
Work on C4U G10C A36U yielded a yeast fitness of 0.659.
Variant C4U U59A has a yeast fitness of 0.999.
In the case of C5G C27U C49A U54C C60G, the yeast fitness is reported as ≤ 0.5.
With C29U A42U A45C the yeast fitness was 0.51.
A14U G18A C24A C34A showed a yeast fitness of 0.53.
In the case of A20C C22U U47A C62U, the yeast fitness is reported as 0.643.
For C4G G63A, the yeast fitness was 0.813.
In the case of A42G C61A C66A, the yeast fitness is reported as ≤ 0.5.
In the case of G17A C62U, the yeast fitness is reported as 0.736.
With A20G C24U C31A G68C the yeast fitness was ≤ 0.5.
In the case of G10C C34G G67A, the yeast fitness is reported as ≤ 0.5.
With G38C A65C the yeast fitness was 0.578.
For A15C A65G, the yeast fitness was 0.829.
With U7C G23C G52A the yeast fitness was 0.591.
For C11U A14G C27G C31U G68C, the yeast fitness was ≤ 0.5.
For G9C C11A A15U C24G C33G G38C A43G C61G, the yeast fitness was ≤ 0.5.
Variant C5U C24A U47A has a yeast fitness of 0.656.
With G6A A14C A42U G63C the yeast fitness was ≤ 0.5.
In the case of C5A A20U G23A C66U, the yeast fitness is reported as ≤ 0.5.
With C24G U28G C33U A42U G50A A70U the yeast fitness was ≤ 0.5.
With G48C A65G G67C the yeast fitness was ≤ 0.5.
With G17A A20G U53A the yeast fitness was ≤ 0.5.
With U19A A21G C27U C33U G67C the yeast fitness was ≤ 0.5.
C30A A65C gave a yeast fitness of 0.814.
With C33A A40U C55U C62U the yeast fitness was ≤ 0.5.
With G12A A20G A21G C22G the yeast fitness was ≤ 0.5.
With C11U C27U C31A U35C G48U C55G C66U A70C the yeast fitness was ≤ 0.5.
Work on C5A U35C G44A G48C C55G C66U A70U yielded a yeast fitness of 0.558.
Work on A21C C22U C31U C33U C62A yielded a yeast fitness of 0.61.
Work on A20U C62U A69C yielded a yeast fitness of 0.686.
For G25A G39C A57C, the yeast fitness was ≤ 0.5.
G12A G25A G68C showed a yeast fitness of 0.645.
With G9A A14C U32A A70G the yeast fitness was ≤ 0.5.
For G17A C34A A57U, the yeast fitness was ≤ 0.5.
With C5U A14C G41C A43C the yeast fitness was ≤ 0.5.
C5U A20C A36G G52C showed a yeast fitness of 0.567.
With U16G G23C U35C G63A the yeast fitness was ≤ 0.5.
For A37C G63C A69C, the yeast fitness was ≤ 0.5.
For G52C C55U, the yeast fitness was 0.522.
With G9C C30U G48C the yeast fitness was ≤ 0.5.
For G6C C29G C30U G51C C66A, the yeast fitness was 0.686.
Variant U19A A20C A21G C30G C55G has a yeast fitness of 0.573.
In the case of U8G C27U C30A A43C, the yeast fitness is reported as ≤ 0.5.
For C24G G52A, the yeast fitness was 0.566.
In the case of A40G G58C C61G A65C, the yeast fitness is reported as ≤ 0.5.
C55A G67A showed a yeast fitness of 0.658.
With C24U C61A G67A the yeast fitness was ≤ 0.5.
C24U A36G U64A showed a yeast fitness of 0.595.
In the case of A14G C22G U28A C31G C55A G68C, the yeast fitness is reported as ≤ 0.5.
With C22U C46G A65G the yeast fitness was ≤ 0.5.
In the case of G6C G23A C27U A45G U64A, the yeast fitness is reported as ≤ 0.5.
Work on U3C C30U G44A yielded a yeast fitness of 0.566.
With G9A A14C C55U the yeast fitness was ≤ 0.5.
For C5A C31U G48C C55A A69C, the yeast fitness was ≤ 0.5.
For C11A A42G A43U C46U, the yeast fitness was 0.532.
For U2C C11U A21C U26C C49U A57U, the yeast fitness was ≤ 0.5.
For C11G C33G A37U A45U, the yeast fitness was 0.64.
Variant U3C C29G C30G C49A G56C C61U has a yeast fitness of 0.789.
With C22G G41C the yeast fitness was 0.814.
Variant G9A A45C has a yeast fitness of 0.971.
